Published values gathered from unrelated publications.
Lines come from different studies, so protocols differ.
Target: Mitogen-activated protein kinase kinase kinase kinase 1 (MAP4K1, Homo sapiens, UniProt Q92918)

Structure (SMILES)	observed	technique	tested at	remaining binding [%]
FC(F)(F)c1ccc2c(c1)nc(-c1cccnc1)n2C1CC1	cell-free assay	competition with immobilised ligand	1 µM	93
c1cnn2ncc(-c3ccnc(N4CCC45COC5)n3)c2c1	binding	–	1 µM	100
O=C(c1ccc(Nc2ncc(Cl)c(-c3cc4ccccc4s3)n2)cc1)N1CCC(N2CCCC2)CC1	binding	competition with immobilised ligand	1 µM	26
CN(C(=O)c1ccccc1)c1cc(N(C)c2ccc3c(c2)CCc2ccc(C(=O)NCCN4CCOCC4)cc2C3=O)ccc1F	cell-free assay	competition with immobilised ligand	1 µM	99
Cc1cnc(Nc2ccc(C(=O)N3CCC(N4CCCC4)CC3)cc2)nc1-c1cc2ccccc2s1	binding	competition with immobilised ligand	1 µM	22
C=CC(=O)N1CCC(C(=O)NCC(=O)N2CCN(c3nc(-c4cnc(N)nc4C(F)F)nc(N4CCOCC4)n3)CC2)CC1	binding	competition with immobilised ligand	1 µM	100
COc1ccnn2ncc(-c3ccnc(N(C)C)n3)c12	binding	–	1 µM	100
Nc1ncc2c(n1)-c1c([nH]c3ccc(C#CC4CC4)cc13)CCCC2	binding	competition with immobilised ligand	1 µM	100
Cc1c(NC(=O)c2cc(C(N)=O)nc3cc(F)ccc23)c(C(F)(F)F)nn1Cc1ccc(C#N)cc1	cell-free assay	competition with immobilised ligand	1 µM	100
O=C(c1ccc(Nc2ncc(Cl)c(-c3ccc(Cl)s3)n2)cc1)N1CCC(N2CCCC2)CC1	binding	competition with immobilised ligand	1 µM	12
O=C(Nc1c[nH]nc1C(=O)NC1CCNCC1)c1cc(F)cc(F)c1	binding	competition with immobilised ligand	1 µM	100
FC(F)(F)Oc1cccc(-c2cnc3ccc(-c4ccncc4)nn23)c1	cell-free assay	competition with immobilised ligand	5 µM	68
CN(C)c1nccc(-c2cnc3ncccn23)n1	binding	–	1 µM	100
CO[C@H]1CC[C@H](CNc2ccc(S(=O)(=O)NC(=O)c3ccc(N4CCN(CC5=C(c6ccc(Cl)cc6)CC(C)(C)CC5)CC4)cc3Oc3cnc4[nH]ccc4c3)cc2[N+](=O)[O-])CC1	cell-free assay	competition with immobilised ligand	1 µM	69
CN(C)c1nccc(-c2cnn3ncccc23)n1	binding	–	1 µM	100
c1cncc(-c2cccc(Nc3nccc(NC4CCCCC4)n3)c2)c1	binding	competition with immobilised ligand	10 µM	39
C[C@H]1CCN(c2nccc(-c3cnn4ncccc34)n2)C1	binding	–	1 µM	99
N#Cc1ccc(Nc2ccc3[nH]c(=O)[nH]c3c2)c(Cl)c1	cell-free assay	competition with immobilised ligand	1 µM	100
N[C@H]1CCN(c2nccc(-c3cnn4ncccc34)n2)C1	binding	–	1 µM	100
CNC(=O)Nc1ccc2c(c1)[C@@]1(CC2)OC(=O)N(CC(=O)N(Cc2ccc(F)cc2)[C@@H](C)C(F)(F)F)C1=O	cell-free assay	competition with immobilised ligand	1 µM	90
CNC(=O)[C@@H]1CC[C@@H](n2c(-c3ccc4cnccc4c3)nc3ccc(C(=O)NCc4cccc(C(N)=O)c4)cc32)C1	binding	competition with immobilised ligand	1 µM	82
CN(CCCC(F)(F)F)c1nccc(-c2cnn3ncccc23)n1	binding	–	1 µM	95
